In ChEMBL document CHEMBL1137371, “Pyrazolidine-3,5-diones and 5-hydroxy-1H-pyrazol-3(2H)-ones, inhibitors of UDP-N-acetylenolpyruvyl glucosamine reductase” (J Med Chem, 2006):
Converted amounts (≈) assume the structure as drawn. The source made the active and inactive calls. The calls are words filed in the database; no cut-off is given here.

Tests used:
[1] = target: T1, UDP-N-acetylenolpyruvoylglucosamine reductase (Escherichia coli K-12, UniProt P08373); assay: Inhibition of MurB activity
T1 sequence (P08373 whole entry): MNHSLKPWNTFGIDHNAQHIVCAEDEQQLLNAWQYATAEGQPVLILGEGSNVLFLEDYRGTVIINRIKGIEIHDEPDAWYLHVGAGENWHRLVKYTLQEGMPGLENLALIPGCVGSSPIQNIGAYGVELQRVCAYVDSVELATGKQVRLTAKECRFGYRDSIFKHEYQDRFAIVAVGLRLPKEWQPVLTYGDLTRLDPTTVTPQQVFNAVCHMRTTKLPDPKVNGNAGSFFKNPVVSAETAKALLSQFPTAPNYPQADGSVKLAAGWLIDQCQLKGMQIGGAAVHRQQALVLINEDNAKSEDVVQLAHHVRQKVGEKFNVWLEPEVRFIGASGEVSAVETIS
In short: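 Recombinant E. coli MurB was expressed in BL21(λDE3) and purified. Enzyme (20 nM) was preincubated 20 min with inhibitor at 1.6, 3.2, 6.4, 12.8, 25 and 50 µM. Reaction in 50 mM Tris-HCl pH 8.0 with 10 mM KCl, 50 µM enolpyruvyl UDP-GlcNAc and 100 µM NADPH. NADPH oxidation followed as A340 decrease over 5 min. IC50 from sigmoid Hill fit, mean of three runs.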

[2] = system: Staphylococcus aureus; assay: Antibacterial activity against methicillin resistant Staphylococcus aureus GC 1131 by micro-broth dilution method; type: functional
[3] = system: Enterococcus faecalis; assay: Antibacterial activity against vancomycin resistant Enterococcus faecalis GC 2242 by microbroth dilution method; type: functional
[4] = system: Streptococcus pneumoniae; assay: Antibacterial activity against penicillin resistant Streptococcus pneumoniae GC 1894 by microbroth dilution method; type: functional
[5] = system: Escherichia coli; assay: Antibacterial activity against Escherichia coli GC 4560 (imp) by micro-broth dilution method; type: functional
In short: (§1)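 Broth microdilution in Mueller-Hinton II medium per NCCLS recommendations. Inoculum 5 × 10⁵ cfu/mL, compound range 0.06-128 µg/mL. MIC read after 18 h at 35 °C in ambient air.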

[6] = system: Staphylococcus epidermidis; assay: Inhibition of soluble peptidoglycan biosynthesis in Staphylococcus epidermidis; type: functional, organism-based
In short: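 S. epidermidis was grown in BHI to OD600 0.6, washed and concentrated tenfold in cell-wall-enriched medium. Cells incubated with 50 µg/mL chloramphenicol, 100 µg/mL penicillin G, [¹⁴C]-GlcNAc (2.9 µM/40 nCi) and compound at 0-25 µg/mL, 1 h, 37 °C, shaking. Supernatant precipitated with 5% TCA/0.4% BSA, 30 min at 4 °C, then filtered and scintillation counted.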

[7] = system: Candida albicans; assay: Antibacterial activity against Candida albicans by micro-broth dilution method; type: functional, organism-based; in short: as §1
[8] = system: Streptococcus pneumoniae; assay: Antibacterial activity against Streptococcus pneumoniae in presence of 4% bovine serum albumin; type: functional
[9] = Staphylococcus aureus, GC 1131, read-out: MIC
[10] = Enterococcus faecalis, GC 2242, read-out: MIC
[11] = Streptococcus pneumoniae, GC 1894, read-out: MIC
[12] = Escherichia coli, GC 4560, read-out: MIC

Compound	IC50 [1]	MIC [2, 9]	MIC [3, 10]	MIC [4, 11]	MIC [5, 12]	IC50 [6]	MIC [5]	Activity [7]	MIC [8]	MIC [3]	MIC [4]	MIC [2]
O=C1CC(=O)N(c2cccc(Cl)c2)N1c1cccc(Cl)c1	68.5 µM	16 µg/mL (≈ 49.8 µM)	16 µg/mL (≈ 49.8 µM)	8 µg/mL (≈ 24.9 µM)	200 µg/mL (≈ 623 µM)	56 µM	–	–	–	–	–	–
O=C1CC(=O)N(c2ccc(Cl)c(Cl)c2)N1c1ccc(Cl)c(Cl)c1	25.1 µM	8 µg/mL (≈ 20.5 µM)	8 µg/mL (≈ 20.5 µM)	4 µg/mL (≈ 10.3 µM)	32 µg/mL (≈ 82 µM)	41 µM	–	–	–	–	–	–
O=C(Nc1ccc(C(F)(F)F)cc1)c1c(O)n(-c2ccc(Cl)cc2)n(-c2ccc(Cl)cc2)c1=O	5.9 µM	–	–	–	–	8.3 µM	16 µg/mL (≈ 31.5 µM)	inactive	–	–	–	–
O=C(c1ccc(OC(F)(F)F)cc1)c1c(O)n(-c2ccc(Cl)cc2)n(-c2ccc(Cl)cc2)c1=O	5.4 µM	12.7 µg/mL (≈ 24.9 µM)	0.79 µg/mL (≈ 1.55 µM)	0.79 µg/mL (≈ 1.55 µM)	25.4 µg/mL (≈ 49.9 µM)	2 µM	–	inactive	> 128 µg/mL	–	–	–
O=C(Nc1ccccc1)c1c(O)n(-c2ccccc2)n(-c2ccccc2)c1=O	54 µM	64 µg/mL (≈ 172 µM)	8 µg/mL (≈ 21.5 µM)	16 µg/mL (≈ 43.1 µM)	> 128 µg/mL	–	–	inactive	> 128 µg/mL	–	–	–
O=C1CC(=O)N(c2ccccc2)N1c1ccccc1	> 100 µM	–	–	–	–	–	–	–	–	–	–	–
COc1ccc(NC(=O)c2c(O)n(-c3ccc(Cl)cc3)n(-c3ccc(Cl)cc3)c2=O)cc1	16 µM	–	–	–	–	–	>128 µg/mL	inactive	–	–	–	–
Cc1ccc(NC(=O)c2c(O)n(-c3ccc(Cl)c(Cl)c3)n(-c3ccc(Cl)c(Cl)c3)c2=O)cc1	4.8 µM	16 µg/mL (≈ 30.6 µM)	0.25 µg/mL (≈ 0.478 µM)	< 0.12 µg/mL	> 128 µg/mL	4 µM	–	inactive	> 128 µg/mL	–	–	–
COc1ccc(CC(=O)c2c(O)n(-c3ccc(Cl)cc3)n(-c3ccc(Cl)cc3)c2=O)cc1	40 µM	11.7 µg/mL (≈ 24.9 µM)	1.4 µg/mL (≈ 2.98 µM)	0.73 µg/mL (≈ 1.56 µM)	> 94 µg/mL	–	–	inactive	> 128 µg/mL	–	–	–
O=C(Nc1ccc(Cl)c(Cl)c1)c1c(O)n(-c2ccc(Cl)c(Cl)c2)n(-c2ccc(Cl)c(Cl)c2)c1=O	4.8 µM	64 µg/mL (≈ 111 µM)	0.5 µg/mL (≈ 0.865 µM)	0.5 µg/mL (≈ 0.865 µM)	> 128 µg/mL	–	–	inactive	> 128 µg/mL	–	–	–
O=C(Nc1ccc(Cl)cc1)c1c(O)n(-c2ccc(Cl)cc2)n(-c2ccc(Cl)cc2)c1=O	13.7 µM	–	–	–	–	42.2 µM	2 µg/mL (≈ 4.21 µM)	inactive	–	–	–	–
O=C(c1cccs1)c1c(O)n(-c2ccc(Cl)cc2)n(-c2ccc(Cl)cc2)c1=O	5.8 µM	5.4 µg/mL (≈ 12.5 µM)	1.3 µg/mL (≈ 3.01 µM)	0.67 µg/mL (≈ 1.55 µM)	21.6 µg/mL (≈ 50.1 µM)	1 µM	–	inactive	> 128 µg/mL	–	–	–
O=C(Nc1ccc(Br)cc1)c1c(O)n(-c2ccccc2)n(-c2ccccc2)c1=O	42 µM	16 µg/mL (≈ 35.5 µM)	1 µg/mL (≈ 2.22 µM)	1 µg/mL (≈ 2.22 µM)	> 128 µg/mL	–	–	inactive	> 128 µg/mL	–	–	–
O=C(c1ccc(-c2ccccc2)cc1)c1c(O)n(-c2ccc(Cl)cc2)n(-c2ccc(Cl)cc2)c1=O	6.1 µM	3.1 µg/mL (≈ 6.18 µM)	0.39 µg/mL (≈ 0.778 µM)	0.3 µg/mL (≈ 0.598 µM)	> 100 µg/mL	4.9 µM	–	inactive	> 128 µg/mL	–	–	–
O=C(c1ccc(C(F)(F)F)cc1)c1c(O)n(-c2ccc(Cl)cc2)n(-c2ccc(Cl)cc2)c1=O	15 µM	8 µg/mL (≈ 16.2 µM)	–	–	16 µg/mL (≈ 32.4 µM)	–	–	inactive	> 128 µg/mL	2 µg/mL (≈ 4.05 µM)	0.5 µg/mL (≈ 1.01 µM)	–
O=C1CC(=O)N(c2ccc(Cl)cc2)N1c1ccc(Cl)cc1	71.6 µM	8 µg/mL (≈ 24.9 µM)	8 µg/mL (≈ 24.9 µM)	8 µg/mL (≈ 24.9 µM)	16 µg/mL (≈ 49.8 µM)	–	–	–	–	–	–	–
O=C(Nc1ccc(C(F)(F)F)cc1)c1c(O)n(-c2cccc(Cl)c2)n(-c2cccc(Cl)c2)c1=O	8.7 µM	0.5 µg/mL (≈ 0.984 µM)	< 0.12 µg/mL	< 0.12 µg/mL	64 µg/mL (≈ 126 µM)	2.2 µM	–	inactive	> 128 µg/mL	–	–	–
COc1ccc(C(=O)c2c(O)n(-c3ccc(Cl)cc3)n(-c3ccc(Cl)cc3)c2=O)cc1	10 µM	11.3 µg/mL (≈ 24.8 µM)	–	–	–	–	23 µg/mL (≈ 50.5 µM)	inactive	> 128 µg/mL	5.7 µg/mL (≈ 12.5 µM)	2.8 µg/mL (≈ 6.15 µM)	–
O=C1CC(=O)N(c2ccc(F)cc2)N1c1ccc(F)cc1	> 87 µM	128 µg/mL (≈ 444 µM)	128 µg/mL (≈ 444 µM)	64 µg/mL (≈ 222 µM)	64 µg/mL (≈ 222 µM)	–	–	–	–	–	–	–
CCCCOc1ccc(C(=O)c2c(O)n(-c3ccc(Cl)cc3)n(-c3ccc(Cl)cc3)c2=O)cc1	4.5 µM	1.6 µg/mL (≈ 3.22 µM)	0.39 µg/mL (≈ 0.784 µM)	0.39 µg/mL (≈ 0.784 µM)	> 100 µg/mL	7.3 µM	–	inactive	> 128 µg/mL	–	–	–
O=C(c1ccc(Cl)cc1)c1c(O)n(-c2ccc(Cl)cc2)n(-c2ccc(Cl)cc2)c1=O	11 µM	–	–	–	–	–	23 µg/mL (≈ 50 µM)	inactive	> 128 µg/mL	1.4 µg/mL (≈ 3.05 µM)	0.72 µg/mL (≈ 1.57 µM)	5.7 µg/mL (≈ 12.4 µM)
O=C1C(=C(O)c2ccc(Cl)c(Cl)c2)C(=O)N(c2ccc(Cl)cc2)N1c1ccc(Cl)cc1	13 µM	6.2 µg/mL (≈ 12.5 µM)	0.77 µg/mL (≈ 1.56 µM)	0.39 µg/mL (≈ 0.789 µM)	49 µg/mL (≈ 99.2 µM)	–	–	inactive	> 128 µg/mL	–	–	–
O=C(Nc1ccc(Cl)cc1)c1c(O)n(-c2cccc(Cl)c2)n(-c2cccc(Cl)c2)c1=O	8.6 µM	0.5 µg/mL (≈ 1.05 µM)	0.25 µg/mL (≈ 0.527 µM)	< 0.12 µg/mL	> 128 µg/mL	3 µM	–	inactive	> 128 µg/mL	–	–	–
O=C(Nc1ccc(Cl)cc1)c1c(O)n(-c2ccccc2)n(-c2ccccc2)c1=O	54 µM	32 µg/mL (≈ 78.8 µM)	1 µg/mL (≈ 2.46 µM)	0.5 µg/mL (≈ 1.23 µM)	> 128 µg/mL	–	–	inactive	> 128 µg/mL	–	–	–
